Screening data: PubChem, several laboratories
UCH37 DUB inh: blocks the human deubiquitinase UCH37 | Q9Y5K5 | purified proteasome/UCH37, Ub-AMC cleavage fluorescence | inhibition, % (concentration not given with the values) | actives 0.33% (n = 330,000) | AID 588478;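 active means mean inhibition over replicate wells above about 20%, limit read from the data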
Target sequence (Q9Y5K5 whole entry, looked up): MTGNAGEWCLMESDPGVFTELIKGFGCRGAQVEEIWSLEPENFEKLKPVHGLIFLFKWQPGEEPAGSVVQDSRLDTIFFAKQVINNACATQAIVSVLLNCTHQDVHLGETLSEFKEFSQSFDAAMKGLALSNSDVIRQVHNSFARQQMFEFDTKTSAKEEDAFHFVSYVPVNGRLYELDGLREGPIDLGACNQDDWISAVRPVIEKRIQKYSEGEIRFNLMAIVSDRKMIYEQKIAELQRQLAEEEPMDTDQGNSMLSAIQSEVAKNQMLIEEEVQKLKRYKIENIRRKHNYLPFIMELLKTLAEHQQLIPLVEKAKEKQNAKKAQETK
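Assay system: Proteasome-bound UCH37. Buffer or medium: pH 7.4 Tris-HCl (50 mM) with ovalbumin, ATP-MgCl2, DTT. Incubation: 30 min preincubation with enzyme, 25 min cleavage at room temperature. Measured by: fluorescence, ex 355 nm, em 460 nm. Read-out basis: percent inhibition. Control set: wells without proteasome as full block, compound-free enzyme plus substrate as uninhibited.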
Rtt109 Vps75: blocks Candida albicans Rtt109/Vps75 acetyltransferase activity; Q5AAJ8; purified Rtt109/Vps75, ThioGlo CoA-SH fluorescence, 4 h; inhibition, % at 34.9 µM; actives 0.16% (n = 330,000);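 active means inhibition of at least 50% in every replicate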
FAS-TE inh: blocks the thioesterase domain of human fatty acid synthase | recombinant FAS-TE, OMFH fluorogenic substrate, fluorescence endpoint | inhibition, % at 15 µM | P49327 | actives 0.67% (n = 360,000);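 active means compounds whose normalised, plate-corrected inhibition of enzyme fluorescence in the single-dose primary screen is 50% or more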
M18AAP inhibitor: PfM18AAP enzyme inhibition | actives 1.2% (n = 290,000) | AID 1822 | recombinant PfM18AAP, H-Glu-NHMec fluorogenic cleavage | inhibition, % at 7.35 µM;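 active means inhibition above the campaign mean inhibition over all tested compounds plus 3 SD, cut at about 28% in these data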
ALR inh: blocks human ALR sulfhydryl oxidase activity | actives 3.8% (n = 290,000) | P55789 | inhibition, % (no concentration beside the values) | purified ALR, DTT oxidation, H2O2 HRP-luminol luminescence;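 active means mean replicate inhibition above about 79%, with every replicate also reaching it, limit read from the data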
Target sequence (P55789 whole entry, looked up): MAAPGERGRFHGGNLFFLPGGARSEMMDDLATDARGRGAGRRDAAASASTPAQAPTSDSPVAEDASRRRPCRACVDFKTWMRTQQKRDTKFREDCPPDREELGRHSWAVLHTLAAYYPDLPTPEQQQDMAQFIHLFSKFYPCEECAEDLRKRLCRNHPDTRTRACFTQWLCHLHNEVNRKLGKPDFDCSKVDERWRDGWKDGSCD
HDAC3 inh: inhibitors of human histone deacetylase 3; recombinant HDAC3, fluorogenic peptide/trypsin coupled, fluorescence; inhibition, % at 8.3 µM; actives 0.15% (n = 320,000); AID 2718; in the data active means inhibition above about 26%, passing the limit was not always enough
Numbers stand for hits. Most compounds without a hit are left out; they make up all but 4.6% or so of the library.

For O=C(CC(=O)NN=Cc1ccc(C(=O)O)cc1)NCCc1ccccc1 the results were UCH37 DUB inh inactive.
Screening Nc1ccc2nc(-c3ccccn3)[nH]c2c1 returned UCH37 DUB inh inactive, Rtt109 Vps75 inactive, FAS-TE inh inactive, M18AAP inhibitor inactive and HDAC3 inh inactive.
Cc1[nH]c2ccccc2c1/C=N/NC(=O)c1cccc([N+](=O)[O-])c1 was read as Rtt109 Vps75 inactive, FAS-TE inh inactive, M18AAP inhibitor inactive, ALR inh inactive and HDAC3 inh inactive.
Screening COc1ccc(N2CCN(CC(O)c3c[nH]c4ccc(OC)cc34)CC2C)cc1 (stereo unspecified) returned UCH37 DUB inh inactive, Rtt109 Vps75 inactive, FAS-TE inh inactive, M18AAP inhibitor inactive, ALR inh 99.9 and HDAC3 inh inactive.
O=[N+]([O-])c1cccc(N/N=C/c2cccc(O)c2O)c1 was read as Rtt109 Vps75 inactive, FAS-TE inh inactive, M18AAP inhibitor 42, ALR inh 100 and HDAC3 inh inactive.
Screening Cc1c(C=NO)c2ccccn2c1C(=O)c1ccc(F)cc1 returned UCH37 DUB inh inactive.
Screening COc1ccc(-c2nc(-c3cccs3)c(-c3cccs3)[nH]2)cc1O returned UCH37 DUB inh inactive, Rtt109 Vps75 inactive, FAS-TE inh inactive, M18AAP inhibitor inactive, ALR inh 99 and HDAC3 inh inactive.
Cn1ncc2c(ON=C(N)c3ccc(C(C)(C)C)cc3)ncnc21 was read as UCH37 DUB inh inactive.
For CCN(CC(=O)Nc1c(F)cccc1F)C(=O)c1ccc(C(F)(F)F)cc1 the results were UCH37 DUB inh inactive, Rtt109 Vps75 inactive, FAS-TE inh inactive, M18AAP inhibitor inactive, ALR inh inactive and HDAC3 inh inactive.
Screening O=C1OC(NC(=O)c2ccccc2)C(n2cc(CO)nn2)=C1Cl (stereo unspecified) returned UCH37 DUB inh inactive, Rtt109 Vps75 193, FAS-TE inh inactive, M18AAP inhibitor inactive, ALR inh inactive and HDAC3 inh inactive.
`COc1cc([N+](=O)[O-])cc(C=NNC(=O)CSc2ccccn2)c1O` gave UCH37 DUB inh inactive.
`Cc1ccc(-n2ncc(C#N)c2N=CN2CCCCCC2)cc1` gave UCH37 DUB inh inactive.
For CN(C)CCCSc1nc2ccccc2s1 the results were UCH37 DUB inh inactive, FAS-TE inh inactive, M18AAP inhibitor inactive, ALR inh 99 and HDAC3 inh inactive.
N#CCC(=O)NN=Cc1cccc(OC/C=C/c2ccccc2)c1 was read as UCH37 DUB inh inactive.
`Fc1ccc(-c2csc(-c3cccnc3)n2)cc1F` gave UCH37 DUB inh inactive, Rtt109 Vps75 inactive, FAS-TE inh inactive, M18AAP inhibitor inactive, ALR inh inactive and HDAC3 inh inactive.
For Cc1ccc(OCCn2cc(/C(N)=N/O)c3ccccc32)cc1C the results were UCH37 DUB inh inactive, Rtt109 Vps75 inactive, FAS-TE inh inactive, M18AAP inhibitor inactive, ALR inh 78 and HDAC3 inh inactive.
O=C(NN=Cc1cccnc1)c1cc(-c2ccccc2Cl)nc2ccccc12 was read as UCH37 DUB inh inactive.
`COc1ccc(CN2CCC(C(=O)c3cccc(Cl)c3)CC2)cc1` gave UCH37 DUB inh inactive, Rtt109 Vps75 inactive, FAS-TE inh inactive, M18AAP inhibitor inactive, ALR inh inactive and HDAC3 inh inactive.
Cc1nn(C)c(C)c1C=NNC(=O)CCn1cc([N+](=O)[O-])cn1 was read as UCH37 DUB inh inactive.
`Cc1cc(C)n2nc(SCC(=O)NN=Cc3ccc(F)cc3)nc2n1` gave UCH37 DUB inh inactive.
O=C(CN1c2ccccc2Sc2ccccc21)NN=Cc1ccccc1 was read as UCH37 DUB inh inactive.
`O=C(NN=Cc1cccc(O)c1)C(=O)N1CCCCCC1` gave UCH37 DUB inh inactive.
Cc1ccccc1C=NNc1ncnc2nc[nH]c12 was read as UCH37 DUB inh inactive.
`O=C(NCc1ccc2c(c1)OCO2)C1CC(c2ccc(Cl)cc2)=NO1` (stereo unspecified) gave UCH37 DUB inh inactive, Rtt109 Vps75 inactive, FAS-TE inh inactive, M18AAP inhibitor inactive, ALR inh inactive and HDAC3 inh inactive.
For CCCCNC(=O)CC1N=C2c3ccccc3N=C(SCC(=O)Nc3ccccc3C)N2C1=O (stereo unspecified) the results were UCH37 DUB inh inactive, Rtt109 Vps75 inactive, FAS-TE inh inactive, M18AAP inhibitor inactive, ALR inh 94 and HDAC3 inh inactive.
For CCOC(=O)C1=C(C)N=c2sc(=Cc3cccc([N+](=O)[O-])c3O)c(=O)n2C1c1ccccc1 (stereo unspecified) the results were UCH37 DUB inh inactive.
For O=C(NN=Cc1cc([N+](=O)[O-])ccc1Cl)c1cnccn1 the results were UCH37 DUB inh inactive.
Screening COc1cccc(NC(=O)COc2ccc(C)cc2)c1 returned UCH37 DUB inh inactive, Rtt109 Vps75 inactive, FAS-TE inh inactive, M18AAP inhibitor inactive, ALR inh inactive and HDAC3 inh inactive.
Screening O=C(NCc1ccccc1)c1sc(=S)n2c1[nH]c(=O)c1ccccc12 returned UCH37 DUB inh inactive, Rtt109 Vps75 inactive, FAS-TE inh inactive, M18AAP inhibitor inactive, ALR inh 98 and HDAC3 inh inactive.
Screening COc1cccc(CNc2ccc3[nH]c(=O)[nH]c3c2)c1OCc1ccccc1Cl returned UCH37 DUB inh inactive, Rtt109 Vps75 inactive, FAS-TE inh inactive, M18AAP inhibitor inactive, ALR inh 97 and HDAC3 inh inactive.
Cc1cc(=S)nc(-c2ccccn2)[nH]1 was read as UCH37 DUB inh inactive, Rtt109 Vps75 inactive, FAS-TE inh inactive, M18AAP inhibitor inactive, ALR inh inactive and HDAC3 inh inactive.
Screening Cc1ccc(S(=O)(=O)NN2C(=O)/C(=C/c3cccn3C)SC2=S)cc1 returned M18AAP inhibitor inactive, ALR inh 97 and HDAC3 inh inactive.
For COc1ccccc1/C=C/C=Nn1c(COc2ccccc2)n[nH]c1=S the results were UCH37 DUB inh inactive.
`O=C(NN=Cc1cccc(F)c1)NC1CCCCC1` gave UCH37 DUB inh inactive.
COc1ccc(C=Nn2cnnc2)cc1Br was read as UCH37 DUB inh inactive.
For CCCCC(=O)Nc1ccc(NCc2ccc(C)s2)cc1 the results were UCH37 DUB inh inactive, Rtt109 Vps75 inactive, FAS-TE inh inactive, M18AAP inhibitor inactive, ALR inh 97 and HDAC3 inh inactive.
For Cc1cccc(N2CCC(N=CN(C)C)=N2)c1 the results were UCH37 DUB inh inactive, FAS-TE inh inactive, M18AAP inhibitor inactive, ALR inh 99 and HDAC3 inh inactive.
For COc1ccc(CSC2=NCCN2)cc1Cl the results were UCH37 DUB inh inactive, Rtt109 Vps75 inconclusive, FAS-TE inh inactive, M18AAP inhibitor inactive, ALR inh 100.2 and HDAC3 inh inactive.
